# Assay results from ChEMBL document CHEMBL4304819, “Natural product pectolinarigenin exhibits potent anti-metastatic activity in colorectal carcinoma cells in vitro and in vivo” (2019).
# Active and inactive are the calls of the source. No cut-off for these calls is given here.
# Assays:
# [1] = test system: CT26; assay: Antimetastatic activity against mouse CT26 cells allografted in Balb/c mouse assessed as reduction in splenomegaly at 25 to 50 mg/kg, ip administered daily for 14 days starting from 6 days post implantation; type: functional, organism-based
# Method in brief: (§1)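 Female BALB/c mice (6–8 weeks) injected ip with 5 × 10^5 CT26 cells; from day 6, randomized (eight per group) to ip vehicle, 25 or 50 mg/kg once daily for 14 days. Abdominal circumference and body weight every 3 days; abdominal nodules counted by eye and weighed; spleens assessed; paraffin tumour sections immunostained (Ki-67, MMP-9, p-Stat3) with DAB detection.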
# [2] = test system: CT26; assay: Antimigratory activity against mouse CT26 cells assessed as inhibition of cell migration after 48 hrs by crystal violet staining based Boyden-chamber cell migration assay; type: functional
# Method in brief: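 Boyden chamber, 8 μm pores: 1 × 10^5 cells in serum-free medium above, 10% FBS medium below, compound at various concentrations in both chambers; migration 48 h. Non-migrated cells swabbed off; migrated cells fixed in methanol, stained 0.5% crystal violet 20 min, counted in six random fields under light microscope; expressed as % inhibition versus untreated.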
# [3] = test system: CT26; assay: Induction of apoptosis in mouse CT26 cells assessed as decrease in Bcl-2 protein expression up to 40 uM after 48 hrs by Western blot analysis; type: functional, cell-based
# Method in brief: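 Cells treated 48 h at 0, 10, 20 and 40 μM, washed in cold PBS, lysed in RIPA; protein equalized by Lowry assay, resolved by SDS-PAGE, transferred to PVDF, blocked 1 h at 37 °C, primary antibody overnight at 4 °C, secondary 1 h, ECL detection, densitometry. β-actin loading control.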
# [4] = test system: CT26; assay: Antimetastatic activity against mouse CT26 cells allografted in Balb/c mouse assessed as reduction in abdominal circumference at 25 to 50 mg/kg, ip administered daily for 14 days starting from 6 days post implantation; type: functional, organism-based; method in brief: as §1
# [5] = test system: SW48; assay: Anticlonogenic activity against human SW48 cells assessed as reduction in colony formation up to 40 uM incubated for 24 hrs supplemented with fresh medium containing compound every 3 days for 12 days by crystal violet staining-based microscopic analysis; type: functional, cell-based
# Method in brief: (§2)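 Cells seeded at 400–800 per well in 6-well plates; after 24 h, treated with 0–40 μM in fresh medium (with or without compound) replaced every three days for 12 days. Colonies fixed in methanol, stained with 0.5% crystal violet for 15 min and counted by microscope; reported as surviving colonies, mean ± SD of three experiments.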
# [6] = test system: HCT-116; assay: Induction of apoptosis in human HCT116 cells assessed as early apoptotic cells at 10 uM after 48 hrs by Annexin V-FITC/propidium iodide staining-based flow cytometric analysis (reference value: 1.23 %); type: functional
# Method in brief: (§3)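 Cells (1–2 × 10^5 per well) seeded in six-well plates 24 h, treated at 0–40 μM for 24 h or 48 h, harvested, washed twice in cold PBS, stained with Annexin V-FITC/PI and analysed by flow cytometry; early (Annexin V only) and late (Annexin V and PI) apoptotic fractions quantified; three experiments.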
# [7] = test system: CT26; assay: Induction of apoptosis in mouse CT26 cells assessed as viable cells at 10 uM after 48 hrs by Annexin V-FITC/propidium iodide staining-based flow cytometric analysis (reference value: 88.9 %); type: functional; conditions: CT26, 48 h, read-out: Activity
# Method in brief: (§4)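 CT26 cells seeded at 1–2 × 10^5 per well in six-well plates for 24 h, then exposed to PEC (0–40 μM) for 24 or 48 h. Cells harvested, washed twice in cold PBS, stained with Annexin V-FITC/PI and read by flow cytometry. Early apoptotic = Annexin V+ only; late apoptotic = Annexin V+/PI+. Mean ± SD of three experiments.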
# [8] = test system: CT26; assay: Induction of apoptosis in mouse CT26 cells assessed as necrotic cells at 40 uM after 48 hrs by Annexin V-FITC/propidium iodide staining-based flow cytometric analysis (reference value: 1.80 %); type: functional; method in brief: as §4
# [9] = test system: CT26; assay: Anticlonogenic activity against mouse CT26 cells assessed as reduction in colony formation up to 40 uM incubated for 24 hrs supplemented with fresh medium containing compound every 3 days for 12 days by crystal violet staining-based microscopic analysis; type: functional, cell-based; method in brief: as §2
# [10] = test system: HCT-116; assay: Antiproliferative activity against human HCT116 cells assessed as reduction in cell viability up to 40 uM by MTT assay; type: functional, cell-based; conditions: TDE = time-dependent effect
# Method in brief: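 Exponentially growing cells (2–6 × 10^3 per well) seeded in 96-well plates for 24 h, then exposed to 0, 2.5, 5, 10, 20, 40 µM for 24, 48 and 72 h. MTT (5 mg/mL stock) added 2–4 h at 37 °C; formazan dissolved in DMSO, absorbance at 570 nm. Three independent experiments.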
# [11] = test system: CT26; assay: Induction of apoptosis in mouse CT26 cells assessed as late apoptotic cells at 20 uM after 48 hrs by Annexin V-FITC/propidium iodide staining-based flow cytometric analysis (reference value: 6.49 %); type: functional; method in brief: as §4
# [12] = test system: CT26; assay: Induction of apoptosis in mouse CT26 cells assessed as late apoptotic cells at 40 uM after 48 hrs by Annexin V-FITC/propidium iodide staining-based flow cytometric analysis (reference value: 6.49 %); type: functional; method in brief: as §4
# [13] = test system: SW48; assay: Inhibition of colony formation in human SW48 cells assessed as reduction in number of colonies up to 40 uM incubated for 24 hrs supplemented with fresh medium containing compound every 3 days for 12 days by crystal violet staining-based microscopic analysis; type: functional, cell-based
# Method in brief: (§5)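 400–800 cells per well seeded in 6-well plates; after 24 h, PEC (0–40 μM) added. Medium with or without compound replaced every three days for 12 days. Colonies washed in cold PBS, fixed in methanol, stained 15 min with 0.5% crystal violet and counted under a microscope. Mean ± SD of three experiments.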
# [14] = test system: CT26; assay: Induction of apoptosis in mouse CT26 cells assessed as early apoptotic cells at 10 uM after 48 hrs by Annexin V-FITC/propidium iodide staining-based flow cytometric analysis (reference value: 2.84 %); type: functional; method in brief: as §4
# [15] = test system: HCT-116; assay: Induction of apoptosis in human HCT116 cells assessed as necrotic cells at 20 uM after 48 hrs by Annexin V-FITC/propidium iodide staining-based flow cytometric analysis (reference value: 8.24 %); type: functional; method in brief: as §3
# [16] = test system: CT26; assay: Induction of apoptosis in mouse CT26 cells assessed as increase in cleaved caspase-3 expression after 48 hrs by Western blot analysis; type: functional, cell-based
# Method in brief: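 CT26 cells exposed 48 h to PEC at 0, 10, 20 and 40 μM, washed twice in cold PBS, lysed in RIPA. Protein measured by Lowry and equalized, run on SDS-PAGE, blotted to PVDF. Blocked 1 h at 37 °C, primary antibodies (Bax, Bcl-2, pro-caspase-3, cleaved caspase-3) overnight at 4 °C, secondary 1 h, ECL detection, densitometry.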
# [17] = test system: HCT-116; assay: Induction of apoptosis in human HCT116 cells assessed as late apoptotic cells at 20 uM after 48 hrs by Annexin V-FITC/propidium iodide staining-based flow cytometric analysis (reference value: 3.87 %); type: functional; method in brief: as §3
# [18] = test system: HCT-116; assay: Induction of apoptosis in human HCT116 cells assessed as necrotic cells at 40 uM after 48 hrs by Annexin V-FITC/propidium iodide staining-based flow cytometric analysis (reference value: 8.24 %); type: functional; method in brief: as §3
# [19] = test system: CT26; assay: Inhibition of colony formation in mouse CT26 cells assessed as reduction in size of colonies up to 40 uM incubated for 24 hrs supplemented with fresh medium containing compound every 3 days for 12 days by crystal violet staining-based microscopic analysis; type: functional, cell-based; method in brief: as §5
compound,measurement,setting,value
COc1ccc(-c2cc(=O)c3c(O)c(OC)c(O)cc3o2)cc1 [PECTOLINARIGENIN],Activity,[1],Active
same,inhibition,[2],Dose-dependent effect
same,Activity,[3],Active
same,Activity,[4],Active
same,inhibition,[5],Active
same,Activity,[6],5.08%
same,viability at 10 µM,[7],77.1%
same,Activity,[8],3.09%
same,inhibition,[9],Active
same,inhibition,[10],Tde
same,Activity,[11],12.4%
same,Activity,[12],13.4%
same,inhibition,[13],Active
same,Activity,[14],3.57%
same,Activity,[15],4.55%
same,Activity,[16],Dose-dependent effect
same,Activity,[17],7.36%
same,Activity,[18],7.17%
same,inhibition,[19],Active
